Data from ChEMBL document CHEMBL1137781, “Synthesis and preclinical evaluation of novel PET probes for P-glycoprotein function and expression” (J Med Chem, 2009).

Columns and labels:
[1] = tested on: Pancreas; assay: Biodistribution in Wistar rat pancreas at 38+/-8 MBq, iv after 80 mins; type: ADME, organism-based; conditions: in vivo
Outline: (§1)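 Male Wistar rats (12 h light/dark, chow ad libitum) were fitted with a femoral arterial cannula under isoflurane. They were pretreated via tail vein with saline, cyclosporin A (50 mg/kg), or nonradioactive tracer compound (15 mg/kg; 10 mg/mL in saline with 35% ethanol). The 11C tracer was then given via penile vein, followed by 76 min microPET. Animals were then terminated; excised tissues were weighed and gamma-counted with decay correction. Values are SUVs (tissue MBq/g × body weight g / injected MBq).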

[2] = tested on: Muscle tissue; assay: Biodistribution in Wistar rat muscle at 38+/-8 MBq, iv after 80 mins; type: ADME, organism-based; conditions: in vivo; outline: as §1
[3] = tested on: Kidney; assay: Biodistribution in Wistar rat kidney at 38+/-8 MBq, iv after 80 mins; type: ADME, organism-based; conditions: in vivo; outline: as §1
[4] = tested on: Liver; assay: Biodistribution in Wistar rat liver at 38+/-8 MBq, iv after 80 mins; type: ADME, organism-based; conditions: in vivo; outline: as §1
[5] = tested on: Ileum; assay: Biodistribution in Wistar rat ileum at 38+/-8 MBq, iv after 80 mins; type: ADME, organism-based; conditions: in vivo; outline: as §1
[6] = tested on: Heart; assay: Biodistribution in Wistar rat heart at 38+/-8 MBq, iv after 80 mins; type: ADME, organism-based; conditions: in vivo; outline: as §1
[7] = Biodistribution in Wistar rat fat at 38+/-8 MBq, iv after 80 mins; type: ADME, organism-based, Adipose tissue; conditions: in vivo; outline: as §1
[8] = tested on: Duodenum; assay: Biodistribution in Wistar rat duodenum at 38+/-8 MBq, iv after 80 mins; type: ADME, organism-based; conditions: in vivo; outline: as §1
[9] = tested on: Colon; assay: Biodistribution in Wistar rat colon at 38+/-8 MBq, iv after 80 mins; type: ADME, organism-based; conditions: in vivo; outline: as §1
[10] = tested on: Bone; assay: Biodistribution in Wistar rat bone at 38+/-8 MBq, iv after 80 mins; type: ADME, organism-based, Bone element; conditions: in vivo
[11] = tested on: Striatum; assay: Biodistribution in Wistar rat striatum at 38+/-8 MBq, iv after 80 mins; type: ADME, organism-based; conditions: in vivo
[12] = tested on: Pons; assay: Biodistribution in Wistar rat pons at 38+/-8 MBq, iv after 80 mins; type: ADME, organism-based; conditions: in vivo
[13] = Biodistribution in Wistar rat parietal/temporal/occipital cortex at 38+/-8 MBq, iv after 80 mins; type: ADME, organism-based; conditions: in vivo; outline: as §1
[14] = Biodistribution in Wistar rat medulla at 38+/-8 MBq, iv after 80 mins; type: ADME, organism-based, Medulla of organ; conditions: in vivo; outline: as §1
[15] = tested on: Hippocampus; assay: Biodistribution in Wistar rat hippocampus at 38+/-8 MBq, iv after 80 mins; type: ADME, organism-based; conditions: in vivo; outline: as §1
[16] = Biodistribution in Wistar rat frontal cortex at 38+/-8 MBq, iv after 80 mins; type: ADME, organism-based; conditions: in vivo; outline: as §1
[17] = Biodistribution in Wistar rat entorhinal cortex at 38+/-8 MBq, iv after 80 mins; type: ADME, organism-based; conditions: in vivo; outline: as §1
[18] = Biodistribution in Wistar rat cingulate cortex at 38+/-8 MBq, iv after 80 mins; type: ADME, organism-based; conditions: in vivo; outline: as §1
[19] = tested on: Cerebellum; assay: Biodistribution in Wistar rat cerebellum at 38+/-8 MBq, iv after 80 mins; type: ADME, organism-based; conditions: in vivo
[20] = Biodistribution in Wistar rat bulbus olfactorius at 38+/-8 MBq, iv after 80 mins; type: ADME, organism-based, Olfactory bulb; conditions: in vivo
[21] = Biodistribution in Wistar rat amygdala at 38+/-8 MBq, iv after 80 mins; type: ADME, organism-based; conditions: in vivo
[22] = tested on: Plasma; assay: Biodistribution in Wistar rat plasma at 38+/-8 MBq, iv after 60 mins; type: ADME, organism-based; conditions: in vivo, 1 h
[23] = Biodistribution in Wistar rat red blood cells at 38+/-8 MBq, iv after 80 mins; type: ADME, organism-based, Erythrocyte; conditions: in vivo
[24] = tested on: Plasma; assay: Biodistribution in Wistar rat plasma at 38+/-8 MBq, iv after 80 mins; type: ADME, organism-based; conditions: in vivo
Outline: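 Male Wistar rats under isoflurane were given tracer via the penile vein after tail-vein pretreatment with saline or drug. At the end of a 76 min microPET scan the anesthetized animals were terminated. Blood was collected and centrifuged 5 min at 1000g for plasma. Plasma was weighed, γ-counted with decay correction and expressed as SUV (tissue MBq/g × body weight/injected dose).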

[25] = tested on: Rattus norvegicus; assay: AUC in 50 mg/kg cyclosporin A pretreated Wistar rat at 49+/-11 MBq, iv; type: ADME, organism-based, Plasma; design: dose 50 mg/kg, route intravenous; conditions: in vivo
Outline: (§2)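 Male Wistar rats with a femoral arterial cannula placed under isoflurane. Saline or cyclosporin A (50 mg/kg, commercial solution) given via tail vein, then the [11C] tracer via penile vein. Dynamic microPET over the brain for 76 min, with 14 arterial samples to 60 min. Plasma counted in a γ counter. AUC of whole-brain or plasma SUV over 0-60 min.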

[26] = tested on: Rattus norvegicus; assay: AUC in Wistar rat at 38+/-8 MBq, iv; type: ADME, organism-based, Plasma; conditions: in vivo; outline: as §2
[27] = tested on: Spleen; assay: Biodistribution in Wistar rat spleen at 38+/-8 MBq, iv after 80 mins; type: ADME, organism-based; conditions: in vivo
[28] = Biodistribution in Wistar rat trachea at 38+/-8 MBq, iv after 80 mins; type: ADME, organism-based; conditions: in vivo
[29] = Biodistribution in 50 mg/kg cyclosporin A pretreated Wistar rat amygdala at 49+/-11 MBq, iv after 80 mins; type: ADME, organism-based; design: dose 50 mg/kg, route intravenous; conditions: in vivo
Outline: (§3)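 Male Wistar rats pretreated with saline or cyclosporin A (50 mg/kg) via tail vein, then given the [11C] tracer via penile vein. Tissues excised after scanning and weighed. γ counting with decay correction. Results as SUV normalized to body weight and injected dose.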

[30] = Biodistribution in 50 mg/kg cyclosporin A pretreated Wistar rat bulbus olfactorius at 49+/-11 MBq, iv after 80 mins; type: ADME, organism-based, Olfactory bulb; design: dose 50 mg/kg, route intravenous; conditions: in vivo
Outline: (§4)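 Male Wistar rats pretreated via tail vein with saline or cyclosporin A (50 mg/kg, commercial solution), then given the [11C] tracer via penile vein. After microPET scanning the anesthetized rats were killed. Tissues were excised and weighed, and blood was centrifuged into plasma and cells. γ counting with decay correction. Results as SUV (tissue MBq/g × body weight/injected dose).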

[31] = tested on: Cerebellum; assay: Biodistribution in 50 mg/kg cyclosporin A pretreated Wistar rat cerebellum at 49+/-11 MBq, iv after 80 mins; type: ADME, organism-based; design: dose 50 mg/kg, route intravenous; conditions: in vivo; outline: as §4
[32] = Biodistribution in 50 mg/kg cyclosporin A pretreated Wistar rat cingulate cortex at 49+/-11 MBq, iv after 80 mins; type: ADME, organism-based; design: dose 50 mg/kg, route intravenous; conditions: in vivo; outline: as §4
[33] = Biodistribution in 50 mg/kg cyclosporin A pretreated Wistar rat entorhinal cortex at 49+/-11 MBq, iv after 80 mins; type: ADME, organism-based; design: dose 50 mg/kg, route intravenous; conditions: in vivo; outline: as §4
[34] = Biodistribution in 50 mg/kg cyclosporin A pretreated Wistar rat frontal cortex at 49+/-11 MBq, iv after 80 mins; type: ADME, organism-based; design: dose 50 mg/kg, route intravenous; conditions: in vivo
[35] = tested on: Hippocampus; assay: Biodistribution in 50 mg/kg cyclosporin A pretreated Wistar rat hippocampus at 49+/-11 MBq, iv after 80 mins; type: ADME, organism-based; design: dose 50 mg/kg, route intravenous; conditions: in vivo
[36] = Biodistribution in 50 mg/kg cyclosporin A pretreated Wistar rat medulla at 49+/-11 MBq, iv after 80 mins; type: ADME, organism-based, Medulla of organ; design: dose 50 mg/kg, route intravenous; conditions: in vivo
[37] = Biodistribution in 50 mg/kg cyclosporin A pretreated Wistar rat parietal/temporal/occipital cortex at 49+/-11 MBq, iv after 80 mins; type: ADME, organism-based; design: dose 50 mg/kg, route intravenous; conditions: in vivo
[38] = tested on: Pons; assay: Biodistribution in 50 mg/kg cyclosporin A pretreated Wistar rat pons at 49+/-11 MBq, iv after 80 mins; type: ADME, organism-based; design: dose 50 mg/kg, route intravenous; conditions: in vivo
[39] = tested on: Striatum; assay: Biodistribution in 50 mg/kg cyclosporin A pretreated Wistar rat striatum at 49+/-11 MBq, iv after 80 mins; type: ADME, organism-based; design: dose 50 mg/kg, route intravenous; conditions: in vivo
[40] = tested on: Bone; assay: Biodistribution in 50 mg/kg cyclosporin A pretreated Wistar rat bone at 49+/-11 MBq, iv after 80 mins; type: ADME, organism-based, Bone element; design: dose 50 mg/kg, route intravenous; conditions: in vivo; outline: as §3
[41] = tested on: Colon; assay: Biodistribution in 50 mg/kg cyclosporin A pretreated Wistar rat colon at 49+/-11 MBq, iv after 80 mins; type: ADME, organism-based; design: dose 50 mg/kg, route intravenous; conditions: in vivo; outline: as §4
[42] = tested on: Duodenum; assay: Biodistribution in 50 mg/kg cyclosporin A pretreated Wistar rat duodenum at 49+/-11 MBq, iv after 80 mins; type: ADME, organism-based; design: dose 50 mg/kg, route intravenous; conditions: in vivo; outline: as §4
[43] = Biodistribution in 50 mg/kg cyclosporin A pretreated Wistar rat fat at 49+/-11 MBq, iv after 80 mins; type: ADME, organism-based, Adipose tissue; design: dose 50 mg/kg, route intravenous; conditions: in vivo; outline: as §4
[44] = tested on: Heart; assay: Biodistribution in 50 mg/kg cyclosporin A pretreated Wistar rat heart at 49+/-11 MBq, iv after 80 mins; type: ADME, organism-based; design: dose 50 mg/kg, route intravenous; conditions: in vivo
[45] = tested on: Ileum; assay: Biodistribution in 50 mg/kg cyclosporin A pretreated Wistar rat ileum at 49+/-11 MBq, iv after 80 mins; type: ADME, organism-based; design: dose 50 mg/kg, route intravenous; conditions: in vivo
[46] = tested on: Kidney; assay: Biodistribution in 50 mg/kg cyclosporin A pretreated Wistar rat kidney at 49+/-11 MBq, iv after 80 mins; type: ADME, organism-based; design: dose 50 mg/kg, route intravenous; conditions: in vivo
[47] = tested on: Liver; assay: Biodistribution in 50 mg/kg cyclosporin A pretreated Wistar rat liver at 49+/-11 MBq, iv after 80 mins; type: ADME, organism-based; design: dose 50 mg/kg, route intravenous; conditions: in vivo
[48] = tested on: Lung; assay: Biodistribution in 50 mg/kg cyclosporin A pretreated Wistar rat lung at 49+/-11 MBq, iv after 80 mins; type: ADME, organism-based; design: dose 50 mg/kg, route intravenous; conditions: in vivo
[49] = tested on: Muscle tissue; assay: Biodistribution in 50 mg/kg cyclosporin A pretreated Wistar rat muscle at 49+/-11 MBq, iv after 80 mins; type: ADME, organism-based; design: dose 50 mg/kg, route intravenous; conditions: in vivo
[50] = tested on: Plasma; assay: Biodistribution in 50 mg/kg cyclosporin A pretreated Wistar rat plasma at 49+/-11 MBq, iv after 80 mins; type: ADME, organism-based; design: dose 50 mg/kg, route intravenous; conditions: in vivo
[51] = Biodistribution in 50 mg/kg cyclosporin A pretreated Wistar rat red blood cells at 49+/-11 MBq, iv after 80 mins; type: ADME, organism-based, Erythrocyte; design: dose 50 mg/kg, route intravenous; conditions: in vivo
[52] = Biodistribution in 50 mg/kg cyclosporin A pretreated Wistar rat trachea at 49+/-11 MBq, iv after 80 mins; type: ADME, organism-based; design: dose 50 mg/kg, route intravenous; conditions: in vivo

COc1ccc(CCN([11CH3])CCCC(C#N)(c2ccc(OC)c(OC)c2)C(C)C)cc1OC (configuration not stated)
SUV [1]: 0.82
SUV [2]: 0.29
SUV [3]: 0.61
SUV [4]: 1.23
SUV [5]: 0.49
SUV [6]: 0.24
SUV [7]: 0.38
SUV [8]: 0.78
SUV [9]: 0.32
SUV [10]: 0.25
SUV [11]: 0.038
SUV [12]: 0.034
SUV [13]: 0.036
SUV [14]: 0.044
SUV [15]: 0.036
SUV [16]: 0.031
SUV [17]: 0.027
SUV [18]: 0.027
SUV [19]: 0.052
SUV [20]: 0.038
SUV [21]: 0.034
SUV [22]: 0.18
SUV [23]: 0.06
SUV [24]: 0.13
AUC [25]: 110%
AUC [26]: 100%
SUV [27]: 0.93
SUV [28]: 0.35
SUV [29]: 0.62
SUV [30]: 0.57
SUV [31]: 0.6
SUV [32]: 0.5
SUV [33]: 0.59
SUV [34]: 0.52
SUV [35]: 0.54
SUV [36]: 0.67
SUV [37]: 0.64
SUV [38]: 0.68
SUV [39]: 0.55
SUV [40]: 0.38
SUV [41]: 0.4
SUV [42]: 0.63
SUV [43]: 0.5
SUV [44]: 0.3
SUV [45]: 0.56
SUV [46]: 1.07
SUV [47]: 1.84
SUV [48]: 1.95
SUV [49]: 0.37
SUV [50]: 0.17
SUV [51]: 0.07
SUV [52]: 0.46
